Bioassay records (PubChem)
Rtt109 Vps75: blocks Candida albicans Rtt109/Vps75 acetyltransferase activity; Q5AAJ8; purified Rtt109/Vps75, ThioGlo CoA-SH fluorescence, 4 h; inhibition, % at 34.9 µM; hit rate 0.16% among 330,000; AID 540336;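 active means inhibition of at least 50% in every replicate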
Target sequence (Q5AAJ8 whole entry, looked up): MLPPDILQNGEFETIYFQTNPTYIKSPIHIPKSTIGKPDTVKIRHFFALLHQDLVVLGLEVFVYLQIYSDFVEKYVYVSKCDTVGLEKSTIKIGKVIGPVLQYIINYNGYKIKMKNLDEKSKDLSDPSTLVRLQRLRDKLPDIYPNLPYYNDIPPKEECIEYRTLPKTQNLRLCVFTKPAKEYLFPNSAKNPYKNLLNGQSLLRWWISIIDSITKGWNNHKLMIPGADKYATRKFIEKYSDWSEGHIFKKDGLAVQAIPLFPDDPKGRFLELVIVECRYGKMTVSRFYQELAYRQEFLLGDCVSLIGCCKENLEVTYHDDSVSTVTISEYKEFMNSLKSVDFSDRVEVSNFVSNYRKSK
T cell modulator: T cell immune modulators affecting CD8 T cell-vesicle binding | response (vesicle binding), % at 7 µM | hit rate 0.068% among 330,000 | AID 2052 | 2C CD8+ T cell-vesicle binding, flow cytometry; hits give low values;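 active means response, share of CD8 T cells binding vesicles, and their 90th percentile fluorescence all below set limits, cut at about 80% in these data, passing the limit was not always enough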;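 further: values below 100% mean blocked vesicle binding to the CD8+ T cells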
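System: murine 2C transgenic CD8+ T lymphocytes; also added: QL9-loaded Drosophila micro-vesicles; times: binding 1.5 h at 37 °C; measured by: flow cytometry, PE anti-B7-1 (FL2) versus Alexa647 anti-CD8 (FL8), PFA-fixed; control set: Peptide-free naked vesicles (low) and QL9 vesicles with 0.7% DMSO vehicle (high)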
NR3A LBD binder: modulates the human NR3A ligand-binding domain; hit rate 2.5% among 340,000; Tm shift relative to glycine control, % at 25 µM; NR3A LBD differential scanning fluorimetry, Tm shift; 0% = protein alone, 100% = glycine-bound protein;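 active means melting temperature shift of at least 10% of the positive control shift, at one fixed dose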
GASC-1 inh: inhibitors of human GASC-1 (JMJD2C) demethylase | hit rate 0.069% among 330,000 | Q9H3R0 | GST-JMJD2C(1-420) H3K9me3 demethylation, DELFIA europium | inhibition, % at 2.35 µM | AID 2099;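 active means more than half of a compound's replicate wells show inhibition beyond 50%, single wells judged on their own value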;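 further: signal counts dimethyl H3K9 product captured on neutravidin plate; 0% = median of DMSO wells and 100% = 0.3 times that DMSO median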
* marks the source's active call; other numbers are inactive results; i = inactive; nt = no result given. The list is not random: actives were taken first. Their share in the collection is about 2.8%.

SMILES	Rtt109 Vps75	T cell modulator	NR3A LBD binder	GASC-1 inh
O=C(Cn1cc(COc2ccc(Br)cc2)nn1)c1ccc(O)cc1	7	nt	-11	nt
COc1cccc(C(=O)Nc2cc(NC(=O)c3cccs3)ccc2C)c1	5	128	-1	2
CCc1ccc(CNC(=O)c2ccc(OC)c(OC3CCN(C(C)C)CC3)c2)nc1	-5	189	13*	-2
COc1ccc2cc3cc(C(=O)Nc4ccc5c(c4)OCCO5)oc3nc2c1	-8	310	26*	9
CC(C)=CCc1c(O)cc(O)c2c(=O)c3c(CC=C(C)C)c(O)ccc3oc12	nt	311	26*	5
O=C(N/N=C/c1ccc([N+](=O)[O-])cc1)c1ccc(COc2ccccc2-c2ccccc2)cc1	23	202	16*	-2
Cc1ccc(F)cc1NC(=O)COC(=O)c1ccc2ncsc2c1	3	316	1	0
CC(C)CC(=O)NC(=S)Nc1ccccc1C(F)(F)F	1	351	0	3
CC(=O)n1cc(/C=N/NC(=O)c2ccc([N+](=O)[O-])cc2)c2ccccc21	nt	461	21*	-1
CC(C)N1C(=O)N(c2cccc(Cl)c2)C(C)(O)CC1(C)C (stereo unspecified)	9	195	2	28
O=C(CNCc1ccc(F)cc1)Nc1cc(S(=O)(=O)N2CCOCC2)ccc1Cl	-8	352	1	0
COCCNC(=O)C1CCCN(S(=O)(=O)c2ccc3c(c2)CC(C)N3C(=O)C2CC2)C1 (stereo unspecified)	-3	387	0	-7
Cc1ccc(S(=O)(=O)N2CCOCC2)cc1NC(=O)CNc1ccccc1N1CCCC1=O	0	nt	-2	nt
Cc1ccc(S(=O)(=O)c2nc(-c3cccs3)oc2N2CCC(C(N)=O)CC2)cc1	-1	339	-1	12
CC(C)(C)C1CCc2c(sc(NC(=O)c3ccco3)c2C(N)=O)C1 (stereo unspecified)	-6	251	-2	nt
CC1CCCC(C)N1CCNC(=O)CCc1nnc2n(Cc3ccccc3)c(=O)c3ccccc3n12 (stereo unspecified)	-8	0.0*	-2	-3
N#C/C(=C\c1ccncc1)c1nc2ccccc2o1	nt	425	-1	-1
COc1cccc(NS(=O)(=O)c2ccc3[nH]cc(C(=O)NCCC(C)C)c(=O)c3c2)c1	3	404	18*	-6
COc1ccc(Cl)cc1NC(=O)CSc1nnc(C)c(=O)n1N	-1	312	13*	-5
O=C(Nc1ccsn1)c1ccc(Cl)cc1Cl	-2	254	10*	-13
COc1ccc(-c2csc3ncnc(N4CCN(Cc5ccccc5)CC4)c23)cc1	-3	833	14*	-46
O=C(Nc1ccc(N2CCOCC2)cc1)Nc1ccc(Cl)c(Cl)c1	4	707	33*	8
COc1ccc(Cl)cc1NC(=O)COC(=O)c1cc(NS(=O)(=O)c2cccs2)ccc1O	1	205	25*	-1
COc1ccc(NC(=O)COc2cccc(-n3cnnn3)c2)cc1	20	186	15*	1
CCN(C[C@H]1N[C@@](C)(C(=O)OC)[C@H]2C(=O)N(C)C(=O)[C@@H]12)C(=O)Nc1ccc(C)cc1	3	274	1	52*
SMILES	Rtt109 Vps75	T cell modulator	NR3A LBD binder	GASC-1 inh
COc1cccc(NC(=O)CN(C)C(=O)c2cccnc2Nc2cccc(C(F)(F)F)c2)c1	12	566	35*	7
COc1ccc(C(=O)NCc2csc(C)n2)cc1OC1CCN(C(C)=O)CC1	-3	i	2	-1
COCCNC(=O)C(=O)NNC(=O)c1ccccc1OC	-15	566	1	-1
COc1cccc2cc(-c3nnc(SCC(=O)Nc4cc(C(F)(F)F)ccc4Cl)n3N)oc12	-1	235	11*	5
COc1ccc(CCN2CC(C(=O)NCCc3cccc(F)c3)CCC2=O)cc1 (stereo unspecified)	5	nt	-1	nt
CC(=O)c1cccc(CN2CCC(n3nccc3NC(=O)CCc3ccccc3)CC2)c1	-9	464	15*	4
COc1ccc(/C=C/C(=O)O)cc1S(=O)(=O)NCc1ccco1	50*	384	-1	12
C[C@]12c3[nH]c4ccccc4c3CCN1C(=O)C(CC(=O)NCCCn1ccnc1)C[C@@H]2C(=O)N1CCCCC1 (stereo partly specified)	-15	491	3	8
CC(C)=CCc1c(O)cc(O)c2c(=O)c(O[C@@H]3O[C@@H](C)[C@H](O)[C@@H](O)[C@H]3O)c(-c3ccc(O)cc3)oc12	-1	859	-3	-4
COc1ccc(C2CC(c3cccc(Br)c3)=NN2c2ccc(S(N)(=O)=O)cc2)cc1 (stereo unspecified)	3	nt	27*	nt
Cc1csc(NC(=O)c2sc3nc(-c4cccs4)ccc3c2N)n1	nt	380	28*	14
N#CCC(=O)N1CC2(CC(c3cccc(NC(=O)COc4ccc(Cl)cc4)c3)=NO2)C[C@@H]1C(N)=O (stereo partly specified)	3	329	1	29
COc1ccccc1C(=O)Nc1ccnn1C1CCN(C/C=C/c2ccccc2)CC1	5	356	13*	11
CCn1ncc(Cl)c1C(=O)Nc1ccc2c(c1)CCC2	-4	632	nt	-19
CCOCC(=O)OCC(=O)NC12CC3CC(CC(C3)C1)C2	-5	223	-2	-19
O=C(NCCCNC(=O)c1ccco1)c1ccc(F)cc1	-17	209	1	12
CSc1ccccc1C(=O)Nc1cc2c(cc1C(=O)O)OCCCO2	-5	194	3	6
CCOc1ccc(S(=O)(=O)N2c3ccccc3CC2C)cc1 (stereo unspecified)	6	175	14*	24
O=C(Nc1ccc(Cl)cc1)c1nc[nH]c1C(=O)NCCCCNC(=O)c1[nH]cnc1C(=O)Nc1ccc(Cl)cc1	-8	522	26*	5
Cc1[nH]c2ccccc2c1/C=N/NC(=S)NCc1ccccc1	19	318	23*	15
Clc1ccc2[nH]c3c(c2c1)CCc1cn[nH]c1-3	37	144	18*	-2
O=C(NCc1cc(C(F)(F)F)cc(C(F)(F)F)c1)C1CC(c2ccccc2C(F)(F)F)=NO1 (stereo unspecified)	nt	nt	-16	-9
O=C(CN1CCCCCCC1)N/N=C/c1ccc(F)cc1F	7	290	24*	-12
C[C@H]1CN([C@@H](C)CO)C(=O)c2cccc(NC(=O)C3CC3)c2O[C@H]1CN(C)Cc1ccncc1	-2	475	-1	45
COc1cc(C(=O)NCc2nc(C)cs2)ccc1OC1CCN(C(C)=O)CC1	-5	377	12*	-29
Cc1noc(NS(=O)(=O)c2ccc(NC(=O)c3ccc(N4C(=O)c5ccccc5C4=O)cc3)cc2)c1C	15	192	-13	4
O=C(Nc1cccc(S(=O)(=O)N2CCOCC2)c1)c1ccc(Cl)c([N+](=O)[O-])c1	11	180	0	63
Cc1ccc(Nc2nc(-c3ccc(S(=O)(=O)N4CCOCC4)cc3)cs2)cc1Cl	1	197	26*	-47
CCOc1ccc(/C=C/C(=O)Nc2ccc(OC)cc2[N+](=O)[O-])cc1	-4	161	28*	2
CCOc1cccc(-c2c(C(=O)N/N=C/c3ccc(Br)cc3)nnn2-c2nonc2N)c1	2	621	17*	1
